This note sets out measurements from ChEMBL document CHEMBL1148449, “Discovery, modeling, and human pharmacokinetics of N-(2-acetyl-4,6-dimethylphenyl)-3-(3,4-dimethylisoxazol-5-ylsulfamoyl)thiophene-2-carboxamide (TBC3711), a second generation, ETA selective, and orally bioavailable endothelin antagonist” (J Med Chem, 2004).

A short description of series [1]: Compound was evaluated for oral bioavailability in rats. The following applies: rat, in vivo.
The nature of series [2]: (§1) Compound was evaluated for area under the curve expressed as (h*ug/ml). Further details: concentration or dose not given beside the values. The class given is ADME, organism-based. The settings on record: rat, in vivo. The essentials:
(§2)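 Rats given 50 mg/kg orally. Plasma was separated at once by centrifugation and stored at -80 °C. Proteins were precipitated with acetonitrile and drug measured by HPLC to give Cmax, AUC and t1/2.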

Series [3] can be described thus: Half life period was determined. It counts as ADME, organism-based. The settings on record: rat, in vivo. The essentials:
as §2

Series [4] concerns the target T1, Endothelin-1 receptor (Homo sapiens, UniProt P25101).
T1 sequence (P25101 whole entry): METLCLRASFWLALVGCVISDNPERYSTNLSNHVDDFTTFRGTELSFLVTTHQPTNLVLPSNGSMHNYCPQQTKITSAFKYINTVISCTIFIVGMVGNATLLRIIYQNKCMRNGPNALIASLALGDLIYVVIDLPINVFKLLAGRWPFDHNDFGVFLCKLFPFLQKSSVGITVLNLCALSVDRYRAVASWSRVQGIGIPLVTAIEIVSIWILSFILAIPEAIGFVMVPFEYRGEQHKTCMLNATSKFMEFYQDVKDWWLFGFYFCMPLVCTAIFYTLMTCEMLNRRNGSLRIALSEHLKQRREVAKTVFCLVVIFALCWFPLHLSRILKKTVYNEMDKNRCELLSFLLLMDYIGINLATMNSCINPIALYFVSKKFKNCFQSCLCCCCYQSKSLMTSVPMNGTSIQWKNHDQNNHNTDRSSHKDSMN
Kind of series: Displacement of [125I]ET-1 from Endothelin A receptor. On the technique in general: In a radioligand displacement assay an active substance lowers the binding of a labelled ligand.

Series [5] can be described thus: Cmax in rat plasma after oral dose (50 mg/Kg). The class given is ADME, organism-based. Further details: dose 50 mg/Kg, route oral. The procedure, abridged:
as §2

Series [6] addresses Endothelin-1 receptor (Homo sapiens) (UniProt P25101). Kind of series: Selectivity towards endothelin A receptor in human.
The test system of series [7] is Rattus norvegicus. Kind of series: Compound was evaluated for oral dose to effect 50% inhibition of mean pulmonary arterial pressure (MPAP. The class given is functional, Artery. The procedure, abridged:
(§3)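 Acute hypoxia-induced pulmonary hypertension model in rats. Compound given orally; the oral dose giving 50% inhibition of the increase in mean pulmonary arterial pressure is reported.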

In series [8] the target is Endothelin receptor (Rattus norvegicus) (UniProt P26684+P21451). Kind of series: Selectivity for endothelin A receptor over endothelin receptor B. The class given is protein assay.
Sequence of Endothelin receptor (Rattus norvegicus) (P21451 whole entry, looked up, one chain of several): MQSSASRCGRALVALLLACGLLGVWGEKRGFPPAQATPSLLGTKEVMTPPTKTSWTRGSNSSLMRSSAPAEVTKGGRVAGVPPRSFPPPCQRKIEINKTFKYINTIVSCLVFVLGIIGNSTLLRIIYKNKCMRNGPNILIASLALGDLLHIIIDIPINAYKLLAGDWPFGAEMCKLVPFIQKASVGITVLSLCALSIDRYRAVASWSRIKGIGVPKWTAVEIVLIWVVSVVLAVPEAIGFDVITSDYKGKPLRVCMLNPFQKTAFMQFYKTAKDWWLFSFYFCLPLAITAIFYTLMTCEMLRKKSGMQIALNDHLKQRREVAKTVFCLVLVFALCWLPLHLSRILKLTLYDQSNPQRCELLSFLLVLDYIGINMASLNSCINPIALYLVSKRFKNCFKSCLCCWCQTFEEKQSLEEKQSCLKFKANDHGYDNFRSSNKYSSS
Series [9] can be described thus: Half life period was evaluated in rat. The settings on record: in vivo.
Series [10] concerns Rattus norvegicus. Kind of series: Compound was evaluated for oral dose to effect 50% inhibition of mean pulmonary arterial pressure. It counts as functional, Artery. The essentials: as §3
A short description of series [11]: Compound was evaluated for oral bioavailability in human. The class given is ADME, organism-based. The following applies: in vivo, read-out: Activity.
Series [12] is described as follows: Half life period was evaluated in dog; 4-4.8. The settings on record: in vivo. It counts as ADME, organism-based, Canis lupus familiaris.
Series [13] is described as follows: Half life period was evaluated in rat; 5.9-7.5. It counts as ADME, organism-based. The settings on record: in vivo. The procedure, abridged: as §2
Series [14] is described as follows: Half life period was evaluated in human. It counts as ADME.
Series [15] can be described thus: Compound was evaluated for oral bioavailability in dog; 90-100. It counts as ADME, organism-based, Canis lupus familiaris. The following applies: in vivo, read-out: Activity.
The nature of series [16]: as §1. The settings on record: human. It counts as ADME. The essentials: as §2
In series [17] the target is T2, Endothelin-1 receptor (Rattus norvegicus, UniProt P26684).
T2 sequence (P26684 whole entry): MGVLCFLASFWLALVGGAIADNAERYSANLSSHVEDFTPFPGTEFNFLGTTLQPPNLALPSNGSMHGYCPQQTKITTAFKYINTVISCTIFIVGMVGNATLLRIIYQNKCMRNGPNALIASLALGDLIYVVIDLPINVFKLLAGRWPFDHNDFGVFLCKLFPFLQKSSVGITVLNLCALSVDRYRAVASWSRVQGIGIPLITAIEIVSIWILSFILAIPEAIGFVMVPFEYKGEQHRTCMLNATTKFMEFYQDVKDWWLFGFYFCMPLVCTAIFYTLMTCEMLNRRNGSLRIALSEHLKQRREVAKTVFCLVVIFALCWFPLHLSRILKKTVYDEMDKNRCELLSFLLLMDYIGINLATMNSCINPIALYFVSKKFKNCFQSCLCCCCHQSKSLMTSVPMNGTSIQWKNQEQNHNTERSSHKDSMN
Kind of series: Binding affinity towards Endothelin A receptor.

Series [18] concerns the target T3, Endothelin receptor type B (Homo sapiens, UniProt P24530).
T3 sequence (P24530 whole entry): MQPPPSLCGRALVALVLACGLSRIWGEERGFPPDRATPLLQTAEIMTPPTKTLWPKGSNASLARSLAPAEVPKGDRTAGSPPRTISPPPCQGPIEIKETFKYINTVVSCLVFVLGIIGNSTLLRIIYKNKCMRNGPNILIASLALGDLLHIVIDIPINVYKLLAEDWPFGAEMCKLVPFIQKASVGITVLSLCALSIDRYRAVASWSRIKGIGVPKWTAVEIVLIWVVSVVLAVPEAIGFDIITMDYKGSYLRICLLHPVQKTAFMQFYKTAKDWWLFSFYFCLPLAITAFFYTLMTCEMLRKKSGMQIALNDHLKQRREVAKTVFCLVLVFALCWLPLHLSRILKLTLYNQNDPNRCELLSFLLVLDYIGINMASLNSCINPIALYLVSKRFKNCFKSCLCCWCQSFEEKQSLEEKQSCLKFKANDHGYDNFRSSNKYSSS
Kind of series: Inhibitory concentration towards endothelin B receptor in human. It counts as functional.

The nature of series [19]: Half life period was determined; 6-7. The class given is ADME. The settings on record: human.
The test system of series [20] is Rattus norvegicus. Kind of series: Compound was evaluated for oral dose to effect 50% inhibition of mean pulmonary arterial pressure (MPAP). It counts as functional, Artery. The essentials:
as §3

As a reminder, the AUC is concentration integrated over time. What is called half-life is how long it takes for the measured level to halve. Usually IC50 stands for the concentration that inhibits the measured activity by half. For orientation: Cmax means the highest concentration seen after dosing. What is called ED50 is the dose at which the effect has come halfway, by size or by number of responders. The compound `Cc1cc(C)c(NC(=O)c2sccc2S(=O)(=O)Nc2onc(C)c2Cl)c(C(=O)CS(C)(=O)=O)c1` showed a bioavailability in series [1] of 16%. In addition, in series [2], the AUC was determined as 636 µg·h/mL. In series [3], this compound gave a half-life of 12.2 h. This compound also came in with an IC50 in series [4] of 0.1 nM. Moreover, the Cmax in series [5] came to 37.3 µg/mL. Also, the Selectivity in series [6] is 66500. This compound yielded an ED50 in series [7] of over 5 mg/kg.

`COc1ccccc1Oc1c(NS(=O)(=O)c2ccc(C(C)C)cn2)nc(-c2ccnc(-c3nnn[nH]3)c2)nc1OCCO` [TEZOSENTAN] displayed a Selectivity in series [8] of 56. For the same compound, the half-life in [9] is 7.8 min. The IC50 in [4] came to 23 nM.

As usually defined, the Ki is a measure of affinity in units of concentration, obtained from inhibition or displacement. On to `Cc1cc2c(cc1CC(=O)c1sccc1S(=O)(=O)Nc1onc(C)c1Cl)OCO2` [SITAXENTAN], for which the Selectivity stood at 7000 in series [8] and 6500 in series [6]. The same compound gave an Activity in series [10] of 2.5 mg/kg. Moreover, the bioavailability in series [11] is about 80%; in [15] it was 100%. In addition, the half-life in [12] is 4.8 h; in series [13], 7.5 h; in series [14], 6.46 h. In addition, in series [16], the AUC worked out at 33 µg·h/mL. The compound further gave a Ki in [17] of 0.43 nM. This compound also gave an IC50 in series [18] of 9800 nM.

In the case of `CC(=O)c1cc(C)cc(C)c1NC(=O)c1sccc1S(=O)(=O)Nc1onc(C)c1C`, the values for the bioavailability in [11] and in series [1] were over 80% and about 100%, respectively. In series [2], the AUC turned out to be 1310 µg·h/mL. The results for the half-life in series [19] and in [3] were 7 h and 5.3 h, respectively. This compound also registered an Activity in series [20] of under 1 mg/kg. Also, the IC50 in [4] was 0.08 nM. Moreover, the peak level in series [5] (Cmax) was 180 µg/mL. The same compound registered a Selectivity in series [6] of 441000.
